MPTP block = mitochondrial permeability transition pore inhibitors, primary screen, biochemical, isolated mouse mitochondria, absorbance | inhibition, % at 10 µM | Ca2+ swelling absorbance, 30 min | 1.4% of 360,000 active;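 active = inhibition of 50% or more, scaled per plate between neutral and stimulator controls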;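 note: 0% = DMSO wells given calcium and 100% = 1 mM EGTA wells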
NR3A LBD binder = binders of NR3A ligand-binding domain, primary screen, biophysical, differential scanning fluorimetry, uHTS; Tm shift relative to glycine control, % at 25 µM; Glutamate receptor ionotropic, NMDA 3A (GRIN3A) ligand-binding domain; 2.5% of 340,000 active; NR3A LBD differential scanning fluorimetry, Tm shift; 0% = protein alone, 100% = glycine-bound protein; AID 1259313, 2017;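 active = melting temperature shift of at least 10% of the positive control shift, at one fixed dose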
EBI2 antag = EBI2 receptor antagonists, beta-arrestin recruitment, primary screen, cell-based, luminescence, 7a,25-OHC stimulation, uHTS | G-protein coupled receptor 183 (Homo sapiens), P32249 | 7a,25-OHC stimulated | inhibition, % at 5 µM | 0.81% of 360,000 active; in the data active = inhibition above about 38%;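 note: enzyme fragment complementation signal reports receptor beta-arrestin coupling in cells; 0% = agonist plus DMSO wells and 100% = wells without agonist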
Target sequence (P32249 whole entry, looked up, the tested form may be a part): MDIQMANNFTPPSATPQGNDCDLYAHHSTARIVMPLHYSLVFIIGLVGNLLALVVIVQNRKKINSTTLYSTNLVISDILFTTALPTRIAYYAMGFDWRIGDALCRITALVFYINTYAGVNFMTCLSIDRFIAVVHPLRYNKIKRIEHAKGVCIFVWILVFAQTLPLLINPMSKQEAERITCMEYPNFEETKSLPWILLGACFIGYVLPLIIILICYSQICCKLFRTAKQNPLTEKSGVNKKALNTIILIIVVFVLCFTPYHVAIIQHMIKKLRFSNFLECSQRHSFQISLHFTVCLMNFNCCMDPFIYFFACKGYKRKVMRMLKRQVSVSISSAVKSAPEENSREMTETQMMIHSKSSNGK
SENP1 inh = human SENP1 catalytic domain inhibitors, primary screen, biochemical, FRET, uHTS; Sentrin-specific protease 1 (Homo sapiens), Q9P0U3; recombinant SENP1 catalytic domain, CyPet-SUMO1-YPet FRET cleavage; inhibition, % at 10 µM; 0.21% of 360,000 active; AID 624204, 2012;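 active = inhibition at least 30% at 10 µM, raw YFP signal under a set limit, fluorescence ratio 0.5 to 1.5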;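 note: 0% = enzyme with DMSO and 100% = no enzyme wells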
Target sequence (Q9P0U3 419-644 limits assumed): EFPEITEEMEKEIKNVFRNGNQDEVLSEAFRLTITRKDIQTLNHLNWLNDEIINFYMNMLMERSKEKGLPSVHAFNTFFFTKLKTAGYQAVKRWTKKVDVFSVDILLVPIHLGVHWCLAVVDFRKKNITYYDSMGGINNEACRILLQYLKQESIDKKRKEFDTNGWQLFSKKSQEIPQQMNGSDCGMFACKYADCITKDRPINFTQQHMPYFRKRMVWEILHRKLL
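Material – human SENP1 catalytic domain · Input – SENP1 enzyme, 20 pM final · Compound dosing – single concentration of 10 µM compound, 0.5% DMSO final · Timing – enzyme reaction for 50 min at room temperature, dark · Measured by – FRET fluorescence in CFP and YFP emission channels · Control set – no-enzyme wells low, DMSO-plus-enzyme wells high control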
* marks the source's active call; other numbers are inactive results. An excerpt weighted towards active compounds, which were near 4.4% of everything screened.

Results for COC(=O)[C@H](CC(C)C)NC(=O)Cn1cnc2c(OCc3ccccc3)ncnc21 ?
MPTP block: 0.5; NR3A LBD binder: 97.3*; EBI2 antag: 5.0; SENP1 inh: 2.0

What do the screens show for `COc1cc(NS(=O)(=O)c2ccc(C)cc2)c2ncccc2c1`?
MPTP block: 1.7; NR3A LBD binder: -22.6; EBI2 antag: 75.3*; SENP1 inh: 1.1

How did O=C(c1ccccc1)c1nn(-c2ccc(Cl)cc2)c(=O)cc1C(F)(F)F do in these assays?
MPTP block: -2.4; NR3A LBD binder: -0.9; EBI2 antag: 1.5; SENP1 inh: 5.1

What do the screens show for `O=S(=O)(c1cccc(-c2n[nH]c(=S)n2-c2ccc(OC(F)(F)F)cc2)c1)N1CCOCC1`?
MPTP block: 1.5; NR3A LBD binder: 8.4; EBI2 antag: -1.7; SENP1 inh: -0.2

What do the screens show for `O=C(Cn1cc(/C=N/NC(=O)c2ccccc2Br)c2ccccc21)Nc1ccc(F)cc1`?
MPTP block: 8.2; NR3A LBD binder: 10.0*; EBI2 antag: 7.3; SENP1 inh: -2.6

How did Cc1cccc(C)c1NC(=O)COC(=O)c1ccc2[nH]c3c(c2c1)CCCC3 do in these assays?
MPTP block: 1.9; NR3A LBD binder: 6.0; EBI2 antag: 7.5; SENP1 inh: -28.4

What do the screens show for `O=C(Nc1cccc([N+](=O)[O-])c1)c1cccc(C(=O)Nc2cccc([N+](=O)[O-])c2)c1`?
MPTP block: 19.4; NR3A LBD binder: -1.1; EBI2 antag: 6.6; SENP1 inh: 1.4

Results for CC(C)N(C(=O)Cn1c(=O)oc2ccccc21)c1ccccc1 ?
MPTP block: 0.0; NR3A LBD binder: 0.2; EBI2 antag: 3.6; SENP1 inh: 1.8

What do the screens show for `N#Cc1cc(Oc2cccc3cccnc23)c(-n2nnc3ccccc32)cc1C#N`?
MPTP block: -1.9; NR3A LBD binder: -1.6; EBI2 antag: 79.2*; SENP1 inh: -20.8

Results for COc1ccccc1CNC(=O)c1ccccc1OCc1ccc(F)cc1 ?
MPTP block: 0.5; NR3A LBD binder: 22.8*; EBI2 antag: 19.5; SENP1 inh: 0.3

Results for S=C(NCCN1CCOCC1)Nc1ccc(Cl)cc1Cl ?
MPTP block: -0.3; NR3A LBD binder: 11.6*; EBI2 antag: -1.7; SENP1 inh: 5.5

How did O=C(Nc1ccccc1)c1cccc(N2C(=O)C3C4C=CC(C4)C3C2=O)c1 (stereo not drawn) do in these assays?
MPTP block: 0.0; NR3A LBD binder: 0.5; EBI2 antag: 7.0; SENP1 inh: 1.6

What do the screens show for `COc1ccc(NC(=O)Nc2ccc(OCc3ccccc3)cc2)cn1`?
MPTP block: 3.2; NR3A LBD binder: 29.0*; EBI2 antag: 1.3; SENP1 inh: -7.8

Results for CCOc1ccc(S(=O)(=O)Nc2cc(OC)c(OC)cc2C(=O)O)cc1 ?
MPTP block: 0.3; NR3A LBD binder: 2.0; EBI2 antag: 0.9; SENP1 inh: 1.0

Results for Oc1ccc(Cl)cc1C1=NNC(c2ccc(Cl)cc2)C1 (stereo not drawn) ?
MPTP block: 7.1; NR3A LBD binder: 11.5*; EBI2 antag: 25.2; SENP1 inh: -6.2

Results for O=C(N/N=C/c1c[nH]c2ccc(Br)cc12)c1ccn(Cc2ccc(Cl)cc2Cl)n1 ?
MPTP block: -2.6; NR3A LBD binder: 17.0*; EBI2 antag: 2.5; SENP1 inh: -0.1

What do the screens show for `Cc1ccc(Cl)cc1NC(=O)Cn1nc(-c2cccs2)ccc1=O`?
MPTP block: -2.2; NR3A LBD binder: 2.7; EBI2 antag: -2.7; SENP1 inh: 0.1

What do the screens show for `Cc1ccc2[nH]c(=O)c3cc(C(=O)N4CCN(C(=O)c5ccco5)CC4)sc3c2c1`?
MPTP block: -1.4; NR3A LBD binder: -1.0; EBI2 antag: -0.4; SENP1 inh: 3.8

Results for CCOC(=O)c1c(-c2ccc(C)o2)csc1NC(=O)CN1CCOCC1 ?
MPTP block: 2.7; NR3A LBD binder: -0.9; EBI2 antag: 7.5; SENP1 inh: -0.7

How did COc1cc(C(=O)N/C(=C\c2cn(C)c3ccccc23)C(=O)NCCN2CCOCC2)cc(OC)c1OC do in these assays?
MPTP block: 0.2; NR3A LBD binder: 1.8; EBI2 antag: -18.9; SENP1 inh: -25.6

Results for Cc1cc(C)nc(NS(=O)(=O)c2ccc(NS(=O)(=O)c3ccccc3)cc2)n1 ?
MPTP block: -1.6; NR3A LBD binder: 3.9; EBI2 antag: 10.1; SENP1 inh: 2.9

How did COc1ccc(-c2csc3ncnc(N4CCN(Cc5ccccc5)CC4)c23)cc1 do in these assays?
MPTP block: 1.0; NR3A LBD binder: 14.4*; EBI2 antag: 17.5; SENP1 inh: -3.9

How did COc1ccccc1Cc1c(C(C)(C)C)nc2ccc(C)cn12 do in these assays?
MPTP block: 1.1; EBI2 antag: -1.9; SENP1 inh: -10.7

What do the screens show for `Cc1cc(Nc2ccc(Br)cc2)nc(-c2ccccc2O)n1`?
MPTP block: 3.7; NR3A LBD binder: 29.4*; EBI2 antag: 19.7; SENP1 inh: -8.0

Results for O=C(Nc1nnc(SCc2ccc(F)cc2)s1)c1ccccn1 ?
MPTP block: -3.0; NR3A LBD binder: -12.2; EBI2 antag: 66.6*; SENP1 inh: -1.4

Results for COc1ccccc1[C@@H]1C(c2cccc(Cl)c2)=NN(c2ccccc2)[C@H]1C(=O)N1CCOC1=O ?
MPTP block: -1.3; NR3A LBD binder: -1.8; EBI2 antag: 0.4; SENP1 inh: -27.2

Results for O=C1COc2ccc(C(=O)COC(=O)c3sc4ccccc4c3Cl)cc2N1 ?
MPTP block: 4.0; NR3A LBD binder: -0.2; EBI2 antag: -1.2; SENP1 inh: 0.8

How did N#CCC(=O)Nc1ccc(C(=O)OC(C(=O)Nc2ccc([N+](=O)[O-])cc2Br)c2ccccc2)cc1 (stereo not drawn) do in these assays?
MPTP block: 3.7; NR3A LBD binder: 12.0*; EBI2 antag: 20.6; SENP1 inh: -5.5

Results for Cc1[nH]c2ccccc2c1/C=N/NC(=O)c1cc(-c2ccccc2)n[nH]1 ?
MPTP block: -3.8; NR3A LBD binder: 18.6*; EBI2 antag: -12.2; SENP1 inh: 1.5

What do the screens show for `CCCc1ccc(Oc2c(-c3ccc(O)c(C)c3O)n[nH]c2C)cc1`?
MPTP block: 9.8; NR3A LBD binder: 9.7; EBI2 antag: 11.5; SENP1 inh: -0.1

How did Clc1cccc(N/N=C/c2ccc(N3CCOCC3)s2)c1 do in these assays?
MPTP block: -0.5; NR3A LBD binder: 19.2*; EBI2 antag: 7.2; SENP1 inh: -49.3

What do the screens show for `Cc1ccc(-n2c(SCC(N)=O)nc3c(c2=O)C2(CCCC2)Cc2ccccc2-3)cc1`?
MPTP block: 0.3; NR3A LBD binder: 13.1*; EBI2 antag: 18.6; SENP1 inh: 0.2

What do the screens show for `O=C(CSc1ncn(-c2ccccc2)n1)Nc1nc2ccccc2s1`?
MPTP block: -0.5; NR3A LBD binder: 21.9*; EBI2 antag: -9.2; SENP1 inh: 0.8
